Assay results from ChEMBL document CHEMBL5053559, “Photoaffinity-Based Chemical Proteomics Reveals 7-Oxocallitrisic Acid Targets CPT1A to Trigger Lipogenesis Inhibition” (ACS Med Chem Lett, 2021).
Calls of active or inactive are those of the source. No cut-off for these calls is given here.

Assays:
AML12 [1] = test: Inhibition of oleic acid-induced lipid accumulation in mouse AML12 cells with Si-RNA-induced FADS3 knockdown; format: functional, cell-based
AML12 [2] = test: Inhibition of oleic acid-induced lipid accumulation in mouse AML12 cells with Si-RNA-induced ECHS1 knockdown; format: functional, cell-based
AML12 [3] = test: Inhibition of oleic acid-induced lipid accumulation in mouse AML12 cells with siRNA-induced CPT1A knockdown at 40 uM measured after 24 hrs by Oil red O staining based microscopic assay; format: functional, cell-based
In short: (§1)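 AML12 cells either transfected with siRNA against CPT1A or pretreated with 20 μM etomoxir, with negative-control comparison. Cells then loaded with oleic acid and exposed to compound at 40 μM for 24 h. Lipid read by Oil Red O staining with image quantification. Mean ± SEM, n = 3.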

AML12 [4] = test: Activation of CPT1A in mouse AML12 cells assessed as inhibition of oleic acid-induced lipid accumulation using L-carnitine and palmitoyl CoA as substrates pretreated with ETO for 6 hrs followed by addition of compound at 20 uM measured after 48 hrs by […] reagent based enzymatic assay; format: cell-based
In short: (§2)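 Lysates of AML12 cells grown in medium with 0.15 mM oleic acid. Cells pretreated 6 h with ETO or with DMSO, then exposed to compound for 24 h (legend says 48 h). Lysis by sonication in 0.5 M Tris, 0.15 M KCl and protease inhibitors. Protein measured by Bradford. Activity expressed as nmol CoA-SH released per min per mg protein. Mean ± SEM, n = 3.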

AML12 [5] = test: Cytotoxicity against mouse AML12 cells assessed as cell viability at 5 uM measured after 24 hrs by MTT assay; format: cell-based; conditions: aml12, 24 h
AML12 [6] = test: Activation of CPT1A in mouse AML12 cells assessed as inhibition of oleic acid-induced lipid accumulation using L-carnitine and palmitoyl CoA as substrates pretreated with ETO for 6 hrs followed by addition of compound at 40 uM measured after 48 hrs by […] reagent based enzymatic assay; format: cell-based; in short: as §2
AML12 [7] = test: Activation of CPT1A in mouse AML12 cells assessed as inhibition of oleic acid-induced lipid accumulation using L-carnitine and palmitoyl CoA as substrates at 40 uM measured after 48 hrs by […] reagent based enzymatic assay relative to control; format: cell-based; conditions: filed as activator; in short: as §2
AML12 [8] = test: Activation of CPT1A in mouse AML12 cells assessed as inhibition of oleic acid-induced lipid accumulation using L-carnitine and palmitoyl CoA as substrates at 20 uM measured after 48 hrs by […] reagent based assay relative to control; format: cell-based; conditions: filed as activator; in short: as §2
AML12 [9] = test: Cytotoxicity against mouse AML12 cells assessed as cell viability at 20 uM measured after 24 hrs by MTT assay; format: cell-based; conditions: aml12, 24 h
AML12 [10] = test: Inhibition of oleic acid-induced lipid accumulation in mouse AML12 cells with Si-RNA-induced ACSL1 knockdown; format: functional, cell-based
AML12 [11] = test: Inhibition of oleic acid-induced lipid accumulation in mouse AML12 cells at 20 uM preincubated with oleic acid for 24 hrs followed by addition of compounds and measured after 24 hrs by Oil red O staining based microscopic assay; format: functional, cell-based
In short: (§3)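 Normal mouse liver AML12 cells loaded with 0.15 mM oleic acid in BSA to induce lipid droplets, then given compound for 24 h. DMSO vehicle as control. Stained with Oil Red O and quantified by image analysis. Mean ± SEM, n = 3.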

AML12 [12] = test: Cytotoxicity against mouse AML12 cells assessed as cell viability at 40 uM measured after 24 hrs by MTT assay; format: cell-based; conditions: aml12, 24 h
AML12 [13] = test: Inhibition of oleic acid-induced lipid accumulation in mouse AML12 cells at 40 uM preincubated with oleic acid for 24 hrs followed by addition of compounds and measured after 24 hrs by Oil red O staining based microscopic assay; format: functional, cell-based; in short: as §3
AML12 [14] = test: Cytotoxicity against mouse AML12 cells assessed as cell viability at 10 uM measured after 24 hrs by MTT assay; format: cell-based; conditions: aml12, 24 h
AML12 [15] = test: Inhibition of oleic acid-induced lipid accumulation in mouse AML12 cells assessed as increased expression of CPT1A preincubated with ETO at 40 uM measured after 24 hrs by Oil red O staining based microscopic assay; format: functional, cell-based; in short: as §1

Q: Which results are given for `CC(C)c1ccc2c(c1)C(=O)C[C@H]1[C@](C)(C(=O)O)CCC[C@]21C`?
A: inhibition (AML12 [1]): Active; inhibition (AML12 [2]): Active; inhibition (AML12 [3]): inactive; Activity (AML12 [4]): inactive; Activity (AML12 [5]): Non-Toxic; Activity (AML12 [6]): inactive; fold change (FC) (AML12 [7]): 1.6; fold change (FC) (AML12 [8]): 1.5; Activity (AML12 [9]): Non-Toxic; inhibition (AML12 [10]): Active; inhibition (AML12 [11]): Active; Activity (AML12 [12]): Non-Toxic; inhibition (AML12 [13]): Active; Activity (AML12 [14]): Non-Toxic; inhibition (AML12 [15]): inactive
